Values joined by “and” are separate entries in the source; they are usually repeats but may differ in a detail not shown here. Equal entries are not always repeated.
What was measured:
[1] = Kinetic solubility of compound
[2] = Permeability of the compound at pH 7.4 incubated for 30 mins by UV plate reader based PAMPA assay; details: for permeability: pampa, pH 7.4, 0.5 h; for Papp at 0.5 h: PAMPA, pH 7.4
[3] = tested on: PC-3M; assay: Anticancer activity in human PC-3M cells expressing PTB/GFP fusion protein assessed as perinucleolar compartment disassembly and measured after 24 hrs by Hoechst 33342 staining based microscopic method; assay type: functional, cell-based
Summary of the method: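 Imaged by high-content microscopy. Nuclei with PNC spots ≥3 and >0 scored positive. PNC prevalence % = PNC-positive nuclei/total nuclei ×100, normalized to DMSO (0% activity) and 0% PNC (−100%). IC50 from concentration-response.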

[4] = Microsomal stability in CD1 mouse liver microsomes assessed as half life measured upto 60 mins in presence of NADPH by LC-MS analysis; details: for t1/2: mouse, microsomes, 1 h; for half-life at 1 h: CD1, mouse, liver microsomes
[5] = Cytotoxicity against human PC-3M cells expressing PTB/GFP fusion protein assessed as reduction in ATP level and measured after 24 to 48 hrs by ATPlite luminescence assay; assay type: toxicity, cell-based
[6] = in vitro; details: human, PC-3M cells expressing PTB/GFP fusion protein

| Compound | solubility kinetic [1] | permeability [2] | IC50 ([3]; read-out: IC50) | IC50 ([3]; read-out: pIC50 (converted)) | t1/2 [4] | IC50 [5] | selectivity ratio [6] | half-life at 1 h [4] | Papp at 0.5 h [2] |
| --- | --- | --- | --- | --- | --- | --- | --- | --- | --- |
| N=c1c2c(-c3ccccc3)c(-c3ccccc3)n(Cc3ccccc3)c2ncn1C1CCOCC1 | 18 µM and 8.3 µg/mL | > 1000 10^-6 cm/s | 0.32 µM | 0.316 µM | 29.6 min |  |  |  |  |
| COc1cccc2c1C(=O)c1c(O)c3c(c(O)c1C2=O)C[C@@](O)(C(=O)CO)C[C@@H]3O[C@H]1C[C@H](N)[C@H](O)[C@H](C)O1 [DOXORUBICIN] |  |  | 0.86 µM |  |  | 0.66 µM |  |  |  |
| CC[C@@]1(O)C(=O)OCc2c1cc1n(c2=O)Cc2cc3ccccc3nc2-1 [CAMPTOTHECIN] |  |  | 0.19 µM |  |  | 0.48 µM | 2.5 |  |  |
| N=c1c2c(-c3ccccc3)c(-c3ccccc3)n(CCc3ccccc3)c2ncn1[C@H]1CC[C@H](O)CC1 | > 132 µM and > 65 µg/mL | > 1000 10^-6 cm/s |  | 0.339 µM |  |  |  | 120 min |  |
| N=c1c2c(-c3ccccc3)c(-c3ccccc3)n(Cc3ccccc3)c2ncn1C1CCC(=O)CC1 | 75 µM and 36 µg/mL | > 1000 10^-6 cm/s |  | 0.302 µM | 38.2 min |  |  |  |  |
| N=c1c2c(-c3ccccc3)c(-c3ccccc3)n(CC3CC3)c2ncn1CCCO |  | > 1000 10^-6 cm/s | 6.31 µM |  | 25.4 min |  |  |  |  |
| N=c1c2c3c(n(CCc4ccccc4)c2ncn1[C@H]1CC[C@H](O)CC1)CCCC3 |  | 204.6 10^-6 cm/s | > 20 µM |  | 86.5 min |  |  |  |  |
| N=c1c2c(-c3ccccc3)c(-c3ccccc3)n(Cc3ccccc3)c2ncn1CCCCCO |  | > 1000 10^-6 cm/s |  | 3.16 µM | 9 min |  |  |  |  |
| N#Cc1c(-c2ccccc2)c(-c2ccccc2)n(Cc2ccccc2)c1N |  | 62 10^-6 cm/s | > 20 µM |  | 13.3 min |  |  |  |  |
| N#Cc1c(-c2ccccc2)c(-c2ccccc2)n(Cc2ccccc2)c1/N=C/N[C@H]1CC[C@H](O)CC1 |  | 327.5 10^-6 cm/s | > 20 µM |  | 11.2 min |  |  |  |  |
| CN(C)CCCn1cnc2c(c(-c3ccccc3)c(-c3ccccc3)n2Cc2ccccc2)c1=N |  |  | 12.6 µM | 12.6 µM |  |  |  | 120 min | 320 ×10⁻⁶ cm/s |
| N=c1c2c(-c3ccccc3)c(-c3ccccc3)n(CCc3ccccc3)c2ncn1CCCCO |  |  | 4.47 µM | 4.47 µM |  |  |  | 6.6 min | > 1000 ×10⁻⁶ cm/s |
| N=c1c2c(-c3ccccc3)c(-c3ccccc3)n(CC3CC3)c2ncn1C1CCOCC1 |  | > 1000 10^-6 cm/s |  | 0.832 µM | 68 min |  |  |  |  |
| N=c1c2c(-c3ccccc3)c(-c3ccccc3)n(Cc3ccc(OC(F)(F)F)cc3)c2ncn1C1CCOCC1 |  | > 1000 10^-6 cm/s |  | 0.955 µM | 72 min |  |  |  |  |
| Cc1c(C)n(Cc2ccccc2)c2ncn([C@H]3CC[C@H](O)CC3)c(=N)c12 |  | < 1 10^-6 cm/s | > 20 µM |  |  |  |  | 120 min |  |
| COc1ccc(-c2c(-c3ccc(OC)cc3)n(Cc3ccccc3)c3ncn(CC4CCOC4)c(=N)c23)cc1 (stereo unspecified) |  | > 1000 10^-6 cm/s | > 20 µM |  | 16.5 min |  |  |  |  |
| N=c1c2c(-c3ccccc3)c(-c3ccccc3)n(CC3CC3)c2ncn1CC1CCOCC1 |  | > 1000 10^-6 cm/s |  | 33.9 µM | 16.3 min |  |  |  |  |
| N=c1c2c(-c3ccccc3)c(-c3ccccc3)n(Cc3ccccc3)c2ncn1CCO |  | > 1000 10^-6 cm/s |  | 0.832 µM | 25.1 min |  |  |  |  |
| N=c1c2c(-c3ccccc3)c(-c3ccccc3)n(CCc3ccccc3)c2ncn1CCO |  | > 1000 10^-6 cm/s |  | 1.32 µM | 32.6 min |  |  |  |  |
| N=c1c2c(-c3ccccc3)c(-c3ccccc3)n(Cc3ccccc3)c2ncn1CCCCO |  | > 1000 10^-6 cm/s |  | 4.27 µM | 7.7 min |  |  |  |  |
| N=c1c2c(-c3ccccc3)c(-c3ccccc3)n(Cc3ccccc3)c2ncn1CCNc1ccncc1 |  | 445.1 10^-6 cm/s |  | 6.61 µM | 29.9 min |  |  |  |  |
| N=c1c2c(-c3ccccc3)c(-c3ccccc3)n(Cc3ccc(OC(F)(F)F)cc3)c2ncn1[C@H]1CC[C@@H](O)CC1 |  | 1246.89 10^-6 cm/s |  | 3.39 µM |  |  |  | 120 min |  |
